The record followed here is ChEMBL document CHEMBL4396874, “Consideration of Binding Kinetics in the Design of Stapled Peptide Mimics of the Disordered Proteins Eukaryotic Translation Initiation Factor 4E-Binding Protein 1 and Eukaryotic Translation Initiation Factor 4G” (J Med Chem, 2019).

Data set [1] addresses T1, Eukaryotic translation initiation factor 4E (Homo sapiens, UniProt P06730). The experiment in a line: Binding affinity to N-terminal 10His-tagged m7GDP-bound recombinant human eIF4E expressed in Escherichia coli BL21 (DE3) cells assessed as association rate constant at 25 degreeC by surface plasmon resonance analysis.
Data set [2] addresses T1, Eukaryotic translation initiation factor 4E. Briefly: Binding affinity to N-terminal 10His-tagged m7GDP-bound recombinant human eIF4E expressed in Escherichia coli BL21 (DE3) cells assessed as dissociation rate constant at 25 degreeC by surface plasmon resonance analysis.
For data set [3] the target is unchanged. Briefly: Binding affinity to N-terminal 10His-tagged m7GDP-bound recombinant human eIF4E expressed in Escherichia coli BL21 (DE3) cells assessed as association constant at 12.5 to 200 nM at 10 to 25 degreeC by surface plasmon resonance analysis.
For data set [4] the target is unchanged. Briefly: Binding affinity to N-terminal 10His-tagged m7GDP-bound recombinant human eIF4E expressed in Escherichia coli BL21 (DE3) cells assessed as binding constant at 25 degreeC in presence of 1000 mM of NaCl by surface plasmon resonance analysis. In short, it runs like this:
(§1)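 Peptides injected at 50 μL/min, 10 concentrations (188 nM to 4.0 μM) in duplicate, random order. Chip stripped with EDTA and reloaded between cycles.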

For data set [5] the target is unchanged. The experiment in a line: Binding affinity to N-terminal 10His-tagged m7GDP-bound recombinant human eIF4E expressed in Escherichia coli BL21 (DE3) cells assessed as binding constant at 25 degreeC by surface plasmon resonance analysis. In short, it runs like this: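 m7GDP-bound His10-eIF4E captured to ~600 RU on a Ni-activated HisCap chip. EDTA regeneration between cycles. Kd from global 1:1 fit; triplicate experiments.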

Data set [6] shares this target. The experiment in a line: Binding affinity to N-terminal 10His-tagged m7GDP-bound recombinant human eIF4E expressed in Escherichia coli BL21 (DE3) cells assessed as binding constant at 10 to 25 degreeC by surface plasmon resonance analysis.
Data set [7] shares this target. The experiment in a line: Binding affinity to N-terminal 10His-tagged m7GDP-bound recombinant human eIF4E expressed in Escherichia coli BL21 (DE3) cells assessed as dissociation constant at 10 to 25 degreeC by surface plasmon resonance analysis relative to control. In short, it runs like this:
as §1

For data set [8], the target named is Eukaryotic translation initiation factor 4E/Eukaryotic translation initiation factor 4E-binding protein 1 (Homo sapiens, UniProt P06730). The experiment in a line: Inhibition of Halo-tagged biotinylated human eIF4E expressed in Escherichia coli/Halo-tagged methyltetrazine-labelled human 4E-BP1 expressed in Escherichia coli protein-protein interaction incubated for 1 hr by catalytic enzyme-linked click chemistry assay.

Data set [9] deals with MDA-MB-231. Briefly: Anti-proliferative activity against human MDA-MB-231 cells at 5 to 20 uM after 6 days by CellTiter-Glo assay. In kind it is functional, cell-based. The gist of the method:
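MDA-MB-231 cells (RPMI-1640, 10% FBS, 2 mM glutamine) plated at 2000 cells/well; peptides added at varying concentrations in triplicate for 6 days. Medium then replaced with OptiMEM, cells lysed with CellTiter-Glo reagent, luminescence read within 1 h. Data normalized; triplicate biological replicates.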

Data set [10] addresses EIF4E/EIF4G1 (Homo sapiens) (UniProt P06730+Q04637). The experiment in a line: Inhibition of eIF4E/eIF4G interaction in human MDA-MB-231 cells incubated for 6 hr by m7GDP pull down assay. In kind it is cell-based.
Data set [11] concerns the target Eukaryotic translation initiation factor 4E/Eukaryotic translation initiation factor 4E-binding protein 1 (Homo sapiens) (UniProt P06730+Q13541). Briefly: Inhibition of eIF4E/4E-BP1 interaction in human MDA-MB-231 cells incubated for 6 hr by m7GDP pull down assay. Type of data set: cell-based.
Data set [12] has as its system MDA-MB-231. The experiment in a line: Induction of cell lysis in human MDA-MB-231 cells assessed as LDH leakage at 15 uM after 24 hrs by LDH cytotoxicity assay. As to conditions: mda-mb-231, 24 h.
Data set [13] relates to MDA-MB-231. The experiment in a line: Effect on total 4E-BP1 level in human MDA-MB-231 cells at 5 uM after 6 hrs by Western blot analysis. The conditions noted are these: mda-mb-231, 6 h. Type of data set: ADME, cell-based. In short, it runs like this:
(§2)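 MDA-MB-231 cells in 10% FBS treated 6 h with water-dissolved peptides, lysed in RIPA with protease/phosphatase inhibitors, sonicated on ice, protein normalized by BCA, then western blotted (4–12% bis-Tris gel, PVDF, 5% milk block, primary overnight at 4 °C). Triplicate biological replicates.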

In data set [14] the test system is MDA-MB-231. The experiment in a line: Effect on total eIF4E level in human MDA-MB-231 cells at 5 uM after 6 hrs by Western blot analysis. In kind it is ADME, cell-based. As to conditions: mda-mb-231, 6 h. The gist of the method:
as §2

Data set [15] has as its system MDA-MB-231. The experiment in a line: Effect on total eIF4G level in human MDA-MB-231 cells at 5 uM after 6 hrs by Western blot analysis. In kind it is ADME, cell-based. As to conditions: mda-mb-231, 6 h. The gist of the method:
as §2

Data set [16] concerns the target T1, Eukaryotic translation initiation factor 4E.
Data set [17] shares this target. The experiment in a line: Binding affinity to N-terminal 10His-tagged m7GDP-bound recombinant human eIF4E expressed in Escherichia coli BL21 (DE3) cells assessed as dissociation constant at 25 degreeC in presence 225 to 1000 mM of NaCl by surface plasmon resonance analysis.

The source made the active and inactive calls. No cut-off for these calls is given here. Bridge positions count the residues as written; N and C are the ends. Square brackets hold non-standard residues; d marks the D form. Peptide text beside a SMILES is read from it. S5 = C=CCCC[C@](C)(N)C(=O)O

Sequence of Eukaryotic translation initiation factor 4E/Eukaryotic translation initiation factor 4E-binding protein 1 (P06730 whole entry): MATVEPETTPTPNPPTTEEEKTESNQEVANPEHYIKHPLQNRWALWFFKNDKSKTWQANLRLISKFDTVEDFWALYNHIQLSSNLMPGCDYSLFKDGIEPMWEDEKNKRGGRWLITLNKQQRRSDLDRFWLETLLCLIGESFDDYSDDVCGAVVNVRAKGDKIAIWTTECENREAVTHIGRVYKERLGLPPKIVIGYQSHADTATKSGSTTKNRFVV
Sequence of Eukaryotic translation initiation factor 4E/Eukaryotic translation initiation factor 4E-binding protein 1 (Q13541 whole entry, further chain): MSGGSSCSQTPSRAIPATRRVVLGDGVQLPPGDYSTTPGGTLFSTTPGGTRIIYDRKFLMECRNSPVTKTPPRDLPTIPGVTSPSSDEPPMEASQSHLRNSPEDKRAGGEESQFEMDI
T1 sequence (P06730 whole entry): as the sequence (P06730 whole entry) above
Sequence of Eukaryotic translation initiation factor 4E/Eukaryotic translation initiation factor 4E-binding protein 1 (Homo sapiens) (P06730 2-217 limits assumed): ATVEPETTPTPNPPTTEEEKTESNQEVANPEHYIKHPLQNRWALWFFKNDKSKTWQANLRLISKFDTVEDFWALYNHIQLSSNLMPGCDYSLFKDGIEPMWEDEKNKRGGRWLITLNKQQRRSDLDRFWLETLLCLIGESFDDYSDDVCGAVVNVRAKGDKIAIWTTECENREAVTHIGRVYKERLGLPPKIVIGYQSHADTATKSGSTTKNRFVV
Sequence of Eukaryotic translation initiation factor 4E/Eukaryotic translation initiation factor 4E-binding protein 1 (Homo sapiens) (Q13541 2-118 partner limits assumed): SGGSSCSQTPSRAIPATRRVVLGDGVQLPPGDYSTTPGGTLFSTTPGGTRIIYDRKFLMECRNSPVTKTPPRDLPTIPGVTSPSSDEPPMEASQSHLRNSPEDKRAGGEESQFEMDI

Regarding Ac-KKRYSREQLLGL-NH2, the kon in data set [1] stood at 2 ×10⁶ /M/s. Further, the koff in data set [2] was found to be 123 ×10⁻³ /s. Also, the Ka entry in data set [3] is “inactive”. The K in data set [4] was 14 to 62 nM; in data set [5], 62 nM. For the same compound, the K result in data set [6] was “Active”. In addition, the fold change (FC) in data set [7] was 3.9 to 5.5. Also, the IC50 in data set [8] fell in the range of 384 to 633 nM.

In the case of `CC(=O)N[C@@H](CCCCN)C(=O)N[C@@H](CCCCN)C(=O)N[C@@H](CCCNC(=N)N)C(=O)N[C@@H](Cc1ccc(O)cc1)C(=O)N[C@@H](CC(=O)O)C(=O)N[C@@H](CCCNC(=N)N)C(=O)N[C@@H](CCC(=O)O)C(=O)N[C@@H](Cc1ccccc1)C(=O)N[C@@H](CC(C)C)C(=O)N[C@@H](CC(C)C)C(=O)NCC(=O)N[C@@H](Cc1ccccc1)C(=O)N[C@@H](CCC(N)=O)C(=O)N[C@@H](Cc1ccccc1)C(N)=O`, the IC50 in data set [8] was in the range of 137 to 195 nM.

Regarding `CC(=O)N[C@@H](CCCCN)C(=O)N[C@@H](CCCCN)C(=O)N[C@@H](CCCNC(=N)N)C(=O)N[C@@H](Cc1ccc(O)cc1)C(=O)N[C@@H](CC(=O)O)C(=O)N[C@@H](CCCNC(=N)N)C(=O)N[C@@]1(C)CCC/C=C\CCC[C@@](C)(C(=O)N[C@@H](Cc2ccccc2)C(=O)N[C@@H](CCC(N)=O)C(=O)N[C@@H](Cc2ccccc2)C(N)=O)NC(=O)[C@H](CC(C)C)NC(=O)[C@H](CC(C)C)NC(=O)[C@H](Cc2ccccc2)NC1=O` (Ac-KKRYDR[S5]FLL[S5]FQF-NH2; staple (Z) 7-11), in data set [8], the IC50 was in the range of 4500 to 7300 nM.

Turning to `CC(=O)N[C@@H](CCCCN)C(=O)N[C@@H](CCCCN)C(=O)N[C@@H](CCCNC(=N)N)C(=O)N[C@@H](Cc1ccc(O)cc1)C(=O)N[C@@H](CO)C(=O)N[C@@H](CCCNC(=N)N)C(=O)N[C@@]1(C)CCC/C=C\CCC[C@@](C)(C(=O)N[C@@H](CC(C)C)C(N)=O)NC(=O)[C@H](CC(C)C)NC(=O)[C@H](CC(C)C)NC(=O)[C@H](CCC(N)=O)NC1=O`, in the data set on MDA-MB-231 [9], the outcome was Active. Further, the inhibition entry in [10] and in data set [11] was “Dose-dependent effect” throughout. The Activity entry in the data set with MDA-MB-231 [12], in the data set with MDA-MB-231 [13], in the data set on MDA-MB-231 [14] and in the data set on MDA-MB-231 [15] was “Non-Toxic” each time. In addition, the concentration for half-maximal inhibition (IC50) in data set [8] lay in the range of 16.6 to 31 nM.

For H-KKRYDRKFLMECRN-NH2, the kon in data set [1] was 2 ×10⁶ /M/s. Besides, the fold change (FC) in data set [7] was in the range of 3.9 to 5.5.

With `CC[C@H](C)[C@H](NC(=O)[C@@H](NC(=O)[C@@H](N)CCCNC(=N)N)[C@@H](C)CC)C(=O)N[C@@H](Cc1ccc(O)cc1)C(=O)N[C@@H](CC(=O)O)C(=O)N[C@@H](CCCNC(=N)N)C(=O)N[C@@H](CCCCN)C(=O)N[C@@H](Cc1ccccc1)C(=O)N[C@@H](CC(C)C)C(=O)N[C@@H](CCSC)C(=O)N[C@@H](CCC(=O)O)C(=O)N[C@@H](CS)C(=O)N[C@@H](CCCNC(=N)N)C(=O)N[C@@H](CC(N)=O)C(N)=O`, the K entry in data set [4] was “Active”. The Ka entry in data set [16] is “inactive”. For the same compound, the Kd result in [17] is listed as “Not Active”. Moreover, the fold change (FC) in data set [7] is 3.9 to 5.5.

As to `CC[C@H](C)[C@H](NC(=O)[C@H](CCCNC(=N)N)NC(=O)[C@@H](NC(=O)CNC(C)=O)[C@@H](C)O)C(=O)N[C@H](C(=O)N[C@@H](Cc1ccc(O)cc1)C(=O)N[C@@H](CC(=O)O)C(=O)N[C@@H](CCCNC(=N)N)C(=O)N[C@@]1(C)CCC/C=C\CCC[C@@](C)(C(=O)N[C@@H](CS)C(=O)N[C@@H](CCCNC(=N)N)C(=O)N[C@@H](CC(N)=O)C(N)=O)NC(=O)[C@H](C)NC(=O)[C@H](C)NC(=O)[C@H](Cc2ccccc2)NC1=O)[C@@H](C)CC`, in the data set on MDA-MB-231 [9], the result was inactive.

Regarding `CC[C@H](C)[C@H](NC(=O)[C@H](CCCNC(=N)N)NC(=O)[C@@H](NC(=O)CNC(C)=O)[C@@H](C)O)C(=O)N[C@H](C(=O)N[C@@H](Cc1ccc(O)cc1)C(=O)N[C@@H](CC(=O)O)C(=O)N[C@@H](CCCNC(=N)N)C(=O)N[C@@]1(C)CCC/C=C\CCC[C@@](C)(C(=O)N[C@@H](CS)C(=O)N[C@@H](CCCNC(=N)N)C(=O)N[C@@H](CC(N)=O)C(N)=O)NC(=O)[C@H](CCSC)NC(=O)[C@H](CC(C)C)NC(=O)[C@H](Cc2ccccc2)NC1=O)[C@@H](C)CC`, the outcome in the data set with MDA-MB-231 [9] was Active. The Activity result in the data set on MDA-MB-231 [13], in the data set on MDA-MB-231 [14] and in the data set on MDA-MB-231 [15] was “Non-Toxic” each time. The compound further gave an IC50 in data set [8] of 3.1 to 6.7 nM.
